Screens deposited in PubChem by Broad Institute.
Most compounds without a hit are left out; they make up all but 2.5% or so of the library.
Glyco luc inh – blocks N-linked glycosylation in D54 reporter cells; hit rate 0.23% among 360,000; reporter increase, % at 12.5 µM; D54 ERlucT glycosylation luciferase reporter, 24 h; percent of 100 nM tunicamycin response;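 active means mean luciferase reporter signal, scaled so untreated is 0 and the glycosylation-blocking control 100, at or above a set limit in every replicate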;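 further: luciferase carries N-glycosylation sites so blocking glycosylation raises the light; 0% = median of neutral control wells and 100% = median of 100 nM tunicamycin wells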
EWS-Fli block – inhibitors of EWS/Fli oncoprotein transcriptional activity; A673 NR0B1-luciferase reporter, viability-normalised; inhibition, % at 12.6 µM; hit rate 0.67% among 350,000; AID 651661;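 active means mean inhibition of at least 50% after viability correction, with every replicate also passing that limit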;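 further: firefly luciferase signal divided by Alamar Blue viability fluorescence both relative to DMSO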
FN deposit inh – fibronectin deposition inhibition | hit rate 0.086% among 350,000 | inhibition, % at 12.6 µM | AID 743247 | AH1F fibroblasts, Alexa488-fibronectin deposition fluorescence, overnight;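 active means mean inhibition across replicates of 30% or more, regardless of how many single replicates reach that level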;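 further: positive control wells lacked labelled fibronectin entirely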
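Material – AH1F fibroblast monolayer, labelled fibronectin deposition · Reagent – labelled fibronectin 24 nM · Timing – 1 h adhesion, overnight exposure · Measured by – fluorescence at 485 nm excitation, 525 nm emission · Read-out – inhibition of fibronectin deposition signal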
PAX8 inh HTS – inhibitors of PAX8 transcriptional activity in RMG-I cells | RMG-I TPO-luciferase reporter, SteadyGlo, 24 h | inhibition, % at 12.6 µM | hit rate 1.2% among 360,000;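 active means mean replicate inhibition at least 60% with every replicate also reaching 60%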;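 further: luciferase light reporting Pax8 driven TPO promoter activity; plate controls were median of neutral control wells for no effect and mitoxantrone controls for full effect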
AF4-AF9 inh – MLL-AF4/AF9 protein interaction inhibition | inhibition, % at 10 µM | AID 651704 | P42568 | hit rate 0.47% among 350,000 | AlphaScreen, biotin-AF4 peptide binding to FLAG-AF9;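 active means every replicate reaching a set inhibition limit, whatever the replicate mean, cut at about 25% in these data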;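 further: 0% = plate neutral control median and 100% = total signal loss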
Target sequence (P42568 whole entry, looked up): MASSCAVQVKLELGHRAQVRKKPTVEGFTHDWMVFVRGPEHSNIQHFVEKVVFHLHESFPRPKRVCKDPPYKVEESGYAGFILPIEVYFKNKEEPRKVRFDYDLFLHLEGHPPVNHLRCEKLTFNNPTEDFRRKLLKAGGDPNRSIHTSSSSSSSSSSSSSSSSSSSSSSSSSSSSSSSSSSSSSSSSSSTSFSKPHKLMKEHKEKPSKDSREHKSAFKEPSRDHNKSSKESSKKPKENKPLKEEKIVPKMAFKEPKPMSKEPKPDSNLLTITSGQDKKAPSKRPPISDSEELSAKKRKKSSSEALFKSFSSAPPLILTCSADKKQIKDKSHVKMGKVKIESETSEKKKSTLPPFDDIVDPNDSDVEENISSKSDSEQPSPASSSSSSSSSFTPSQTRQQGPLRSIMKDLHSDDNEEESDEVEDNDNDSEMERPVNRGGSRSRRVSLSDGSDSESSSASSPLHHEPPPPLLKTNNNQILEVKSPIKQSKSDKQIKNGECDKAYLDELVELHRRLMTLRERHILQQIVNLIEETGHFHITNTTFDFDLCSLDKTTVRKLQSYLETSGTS
Env fusion inh – blocks HIV Env-driven cell-cell fusion. inhibition, % at 12.3 µM. hit rate 1.1% among 360,000. HeLa-JRFL Env/CEM21 cell fusion, luciferase;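 active means mean replicate inhibition score of at least 50 and every replicate individually at or above 50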;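 further: 0% = plate neutral controls and 100% = maraviroc near 300 nM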
* marks the source's active call; other numbers are inactive results; ! = repeats disagree; [ ] = remark or other dose.

Nc1nc2c(ncn2[C@@H]2O[C@H](C(=O)NCC(c3ccccc3)c3ccccc3)[C@@H](O)[C@H]2O)c(=O)[nH]1 was read as EWS-Fli block -2.9, FN deposit inh -9.4, PAX8 inh HTS -14.2 and Env fusion inh 75.0*.
For COc1cccc(NC(=O)N2CC3(C2)[C@H](c2ccccc2)[C@H](CO)N3C(=O)C2CCCC2)c1 the results were EWS-Fli block -8.0 and AF4-AF9 inh -0.8.
C[C@@H]1CN([C@H](C)CO)C(=O)Cc2cc(N(C)C)ccc2O[C@@H]1CN(C)Cc1ccc(C(=O)Nc2ccccc2N)cc1 was read as EWS-Fli block 8.2, FN deposit inh -13.5, PAX8 inh HTS 62.2*, AF4-AF9 inh 9.4 and Env fusion inh -120.6[16.7 µM].
Screening CCCCOC(=O)C[N+](C)(C)CCOC1CC2CCC1(C)C2(C)C (stereo not drawn) returned Glyco luc inh 3.5, EWS-Fli block 15.3, FN deposit inh -17.5, PAX8 inh HTS 40.6, AF4-AF9 inh -0.5 and Env fusion inh 103.0*.
For O=C(C[C@H]1C[C@@H]2c3cc(NC(=O)Nc4ccccc4F)ccc3O[C@@H]2[C@@H](CO)O1)NCc1ccncc1 the results were EWS-Fli block -0.3, FN deposit inh 8.7, PAX8 inh HTS 7.4, AF4-AF9 inh 2.9 and Env fusion inh 6.9[16.7 µM].
For OCCCNc1c2ccccc2nc2ccccc12 the results were Glyco luc inh 36.3*, EWS-Fli block 19.5, FN deposit inh -6.1, PAX8 inh HTS 32.8, AF4-AF9 inh -11.8 and Env fusion inh -0.9.
For CNC(=O)C[C@@H]1CC[C@H]2[C@@H](COc3ccc(NC(=O)Nc4ccccc4)cc3C(=O)N2C)O1 the results were EWS-Fli block -12.5, FN deposit inh -3.8, PAX8 inh HTS -4.2, AF4-AF9 inh -4.2 and Env fusion inh 18.3[16.7 µM].
Screening CC(C)CN=c1cc(-c2ccccc2)oc2ccc(Cl)cc12 returned Glyco luc inh 16.2.
O=C(Nc1ccc(C(F)(F)F)cc1)Nc1ccc2c(c1)[C@@H]1C[C@H](CC(=O)N3CCc4ccccc4C3)O[C@H](CO)[C@@H]1O2 was read as EWS-Fli block 26.7, FN deposit inh -8.2, PAX8 inh HTS 108.8*, AF4-AF9 inh -12.4 and Env fusion inh 81.5*[16.7 µM].
O=C(Oc1c(CN2CCOCC2)cc(Cl)c2cccnc12)c1ccccc1Cl was read as Glyco luc inh -11.1, EWS-Fli block 21.2, FN deposit inh 2.1, PAX8 inh HTS 45.9, AF4-AF9 inh 16.7 and Env fusion inh 7.5.
`COc1ccc2c(c1)c1ccc3c(c1n2C)C(=O)C=CC3=O` gave Glyco luc inh 28.1*, EWS-Fli block 60.1*, FN deposit inh 0.2, PAX8 inh HTS 11.2, AF4-AF9 inh -1.4 and Env fusion inh -231.0.
C/C(=N/NS(=O)(=O)c1ccc(Br)cc1)c1c[nH]c2ccccc12 was read as Glyco luc inh 1.8, EWS-Fli block 10.9, FN deposit inh 6.0, PAX8 inh HTS -14.1, AF4-AF9 inh 0.1 and Env fusion inh 65.9*.
For O=C1[C@@H]2Cc3c([nH]c4ccccc34)C(c3ccccc3)N2C(=O)CN1C1CC1 (stereo partly drawn) the results were Glyco luc inh 0.9, EWS-Fli block 14.3, FN deposit inh -6.5, PAX8 inh HTS 8.4, AF4-AF9 inh inconclusive and Env fusion inh 19.4.
`C[C@H]1CN([C@@H](C)CO)S(=O)(=O)c2ccc(C#Cc3ccccc3F)cc2O[C@H]1CN(C)C(=O)Cc1ccccc1` gave EWS-Fli block 14.2, PAX8 inh HTS 6.5, AF4-AF9 inh -11.3 and Env fusion inh -2.5[16.7 µM].
Screening COc1ccc(C(=O)/C=C/Sc2nc3ccccc3o2)cc1 returned Glyco luc inh 20.6, EWS-Fli block 54.7*, FN deposit inh -3.7, PAX8 inh HTS 4.8 and Env fusion inh -284.0.
For COc1ccc(N2C(=O)N3[C@H](c4ccc(Cl)cc4)[C@@H]4C(=O)N(C5CCCCC5)C(=O)[C@@H]4[C@]3(C)C2=O)cc1 the results were Glyco luc inh -0.2, EWS-Fli block 3.9, FN deposit inh 5.0, PAX8 inh HTS 1.1, AF4-AF9 inh -2.5 and Env fusion inh 85.3*.
COc1ccc(NC(=O)Nc2ccc3c(c2)[C@@H]2C[C@@H](CC(=O)N4CCc5ccccc5C4)O[C@H](CO)[C@@H]2O3)cc1 was read as EWS-Fli block -6.0, FN deposit inh 7.3, PAX8 inh HTS 71.3*, AF4-AF9 inh 1.5 and Env fusion inh 5.8[16.7 µM].
